Measured values published in ChEMBL document CHEMBL1147796, “New potent P-glycoprotein inhibitors carrying a polycyclic scaffold” (J Med Chem, 2006).

Experiments:
[1] = target: T1, ATP-dependent translocase ABCB1 (Homo sapiens, UniProt P08183); test: Antiproliferative activity against human MDR1 transfected mouse L5178Y cell line; format: functional, cell-based; settings: read-out: ID50 (the source's name) (converted)
[2] = target: T1, ATP-dependent translocase ABCB1; test: Reversal of multi-drug resistance in L5178Y cells transfected with human MDR1 as relative fluorescent rhodamine123 activity at 0.1 ug/mL; format: cell-based
Procedure, shortened: (§1)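 L5178Y mouse T-cell lymphoma subline carrying the human MDR1 gene, with the parental drug-sensitive line also listed. A larger number of cells was exposed to compound for 30 min. Rhodamine 123 accumulation was read by fluorescence, and P-gp-mediated efflux reversal was expressed as a fluorescence activity ratio.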

[3] = target: T1, ATP-dependent translocase ABCB1; test: Reversal of multi-drug resistance in L5178Y cells transfected with human MDR1 as relative fluorescent rhodamine123 activity at 1 ug/mL; format: cell-based; procedure, shortened: as §1

T1 sequence (P08183 whole entry): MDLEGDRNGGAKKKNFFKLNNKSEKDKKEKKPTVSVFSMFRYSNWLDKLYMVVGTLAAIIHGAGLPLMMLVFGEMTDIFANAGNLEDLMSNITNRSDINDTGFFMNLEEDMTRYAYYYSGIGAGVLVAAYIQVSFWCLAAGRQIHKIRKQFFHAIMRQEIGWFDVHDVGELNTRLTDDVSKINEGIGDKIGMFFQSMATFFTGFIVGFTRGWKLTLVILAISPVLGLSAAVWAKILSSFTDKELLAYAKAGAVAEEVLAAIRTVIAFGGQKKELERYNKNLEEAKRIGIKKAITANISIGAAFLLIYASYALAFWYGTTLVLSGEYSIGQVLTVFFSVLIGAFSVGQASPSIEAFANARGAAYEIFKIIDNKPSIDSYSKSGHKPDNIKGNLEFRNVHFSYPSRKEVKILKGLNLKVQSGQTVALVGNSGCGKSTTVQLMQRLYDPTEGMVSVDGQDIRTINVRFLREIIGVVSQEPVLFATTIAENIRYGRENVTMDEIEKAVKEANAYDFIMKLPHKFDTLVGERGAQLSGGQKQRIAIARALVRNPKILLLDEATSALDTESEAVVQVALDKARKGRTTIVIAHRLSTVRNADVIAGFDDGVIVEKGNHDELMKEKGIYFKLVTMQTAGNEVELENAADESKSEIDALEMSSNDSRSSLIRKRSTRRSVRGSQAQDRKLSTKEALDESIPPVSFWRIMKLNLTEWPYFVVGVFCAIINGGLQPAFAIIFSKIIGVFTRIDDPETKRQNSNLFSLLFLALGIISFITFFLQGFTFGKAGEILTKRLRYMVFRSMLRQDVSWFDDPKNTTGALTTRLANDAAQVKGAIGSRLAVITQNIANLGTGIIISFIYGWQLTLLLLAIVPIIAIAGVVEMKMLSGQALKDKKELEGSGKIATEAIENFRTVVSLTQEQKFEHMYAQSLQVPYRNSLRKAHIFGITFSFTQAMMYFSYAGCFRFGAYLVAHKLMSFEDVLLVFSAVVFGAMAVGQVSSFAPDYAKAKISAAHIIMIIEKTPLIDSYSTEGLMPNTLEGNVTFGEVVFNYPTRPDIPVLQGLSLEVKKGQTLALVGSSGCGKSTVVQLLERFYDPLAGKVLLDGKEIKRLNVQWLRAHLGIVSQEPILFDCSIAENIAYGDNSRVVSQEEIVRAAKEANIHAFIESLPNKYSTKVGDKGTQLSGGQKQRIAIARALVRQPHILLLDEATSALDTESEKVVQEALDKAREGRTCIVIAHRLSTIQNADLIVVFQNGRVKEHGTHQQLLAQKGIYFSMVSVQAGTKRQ

SMILES	GI50 [1] [µM]	Ratio [2]	Ratio [3]
COc1ccc(CCN(C)CCN2C(=O)C3C4c5ccccc5C(c5ccccc54)C3C2=O)cc1OC (centres undefined)	4.23	2.76	47.85
COc1ccc(CCN(C)CCCN2C(=O)C3C4c5ccccc5C(c5ccccc54)C3C2=O)cc1OC (centres undefined)	5.72	7.91	28.62
COc1ccc(CCN(C)CC#CCN2C(=O)C3C4c5ccccc5C(c5ccccc54)C3C2=O)cc1OC (centres undefined)	2.55	2.65	89.35
